Results: ChEMBL document CHEMBL1134791, “2- and 3-substituted 1,4-naphthoquinone derivatives as subversive substrates of trypanothione reductase and lipoamide dehydrogenase from Trypanosoma cruzi: synthesis and correlation between redox cycling activities and in vitro cytotoxicity” (J Med Chem, 2001)

Legend:
Trypanosoma cruzi = test: In vitro antiparasitic activity against Trypanosoma cruzi was tested by sigmoidal regression analysis; type: functional; conditions: read-out: ED50 (the source's name)
Method in brief: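 Mouse peritoneal macrophages (female CD1, starch-elicited, harvested 24 h) infected with L. donovani amastigotes (strain MHOM/ET/67/L82, hamster spleen) or T. cruzi Y-strain trypomastigotes (5:1, from MDCK overlay). Infected cells exposed to a 3-fold dilution series in quadruplicate for 5 days (L. donovani) or 3 days (T. cruzi). Giemsa-stained slides scored for % macrophages cleared of amastigotes versus untreated cultures. ED50 by sigmoidal regression.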

Trypanosoma brucei [1] = test: In vitro antiparasitic activity against Trypanosoma brucei was tested by sigmoidal regression analysis; type: functional; conditions: read-out: ED50 (the source's name)
Method in brief: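 T. b. brucei S427 bloodstream trypomastigotes at 2 × 10⁵/mL in HMI-18 medium, in triplicate, with a 3-fold dilution series starting at 30 µM. Incubated 3 days at 37 °C in 5% CO₂. Pentamidine served as positive control. Viability read by tetrazolium colorimetric assay on day 3. ED50 by sigmoidal regression.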

Trypanothione reductase = Trypanothione reductase (Trypanosoma cruzi, UniProt P28593); test: Inhibitory activity against Trypanosoma cruzi trypanothione disulfide reductase, assay in presence of 57 uM T(S)2.
Method in brief: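 Assay contained 250 µM NADPH, 57 µM T(S)₂, inhibitor at 0.3–50 µM and 1% DMSO final. Started with enzyme; NADPH loss followed at 340 nm. IC50 in duplicate.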

[2] = Compound dose toxic against macrophages of Trypanosoma cruzi; type: ADME
Method in brief: (§1)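 Starch-induced peritoneal macrophages from female CD1 mice, 4 × 10⁵/mL in RPMI-1640, infected 5:1 with T. cruzi Y-strain trypomastigotes from MDCK overlay. Drug in 3-fold dilution series, quadruplicate, 3 days. Slides methanol-fixed and Giemsa-stained.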

[3] = Compound dose toxic against mouse peritoneal macrophages infected with Leishmania donovani; type: ADME
Method in brief: (§2)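 Starch-induced peritoneal macrophages from female CD1 mice, 4 × 10⁵/mL in RPMI-1640, infected with L. donovani (MHOM/ET/67/L82) amastigotes from hamster spleen. Drug in 3-fold dilution series, quadruplicate, 5 days. Giemsa-stained slides.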

[4] = Compound dose toxic against mouse peritoneal macrophages infected with Leishmania donovani (100% inhibition); type: ADME; method in brief: as §2
[5] = Compound dose toxic against macrophages of Trypanosoma cruzi (100% inhibition); type: ADME; method in brief: as §1
Trypanosoma brucei [6] = test: In vitro antiparasitic activity against Trypanosoma brucei was tested by sigmoidal regression analysis; conditions: read-out: ED50 (the source's name)
[7] = Compound dose toxic against mouse peritoneal macrophages infected with Leishmania donovani (100 % inhibition); type: ADME; method in brief: as §2
[8] = Compound dose toxic against macrophages of Trypanosoma cruzi (100 % inhibition); type: ADME; method in brief: as §1

Trypanothione reductase, sequence (P28593 whole entry): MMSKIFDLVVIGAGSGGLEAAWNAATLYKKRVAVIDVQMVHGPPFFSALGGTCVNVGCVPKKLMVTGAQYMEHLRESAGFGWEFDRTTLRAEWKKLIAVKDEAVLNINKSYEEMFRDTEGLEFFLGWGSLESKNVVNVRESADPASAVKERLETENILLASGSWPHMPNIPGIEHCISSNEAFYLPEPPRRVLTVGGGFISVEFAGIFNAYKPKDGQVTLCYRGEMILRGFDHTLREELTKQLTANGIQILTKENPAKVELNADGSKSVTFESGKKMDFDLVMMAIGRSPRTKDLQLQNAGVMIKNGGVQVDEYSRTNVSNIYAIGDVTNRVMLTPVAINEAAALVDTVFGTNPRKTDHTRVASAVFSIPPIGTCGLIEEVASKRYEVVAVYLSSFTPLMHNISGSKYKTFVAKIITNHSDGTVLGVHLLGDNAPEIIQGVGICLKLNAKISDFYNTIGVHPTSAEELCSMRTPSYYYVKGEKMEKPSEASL

Structure (SMILES)	EC50 (Trypanosoma cruzi) [µM]	EC50 (Trypanosoma brucei [1]) [µM]	IC50 (Trypanothione reductase) [µM]	Toxic dose [2] [µM]	also measured
CC1=C(CCCCCC(=O)O)C(=O)c2ccccc2C1=O	17	5.3	> 50	–	–
CC1=C(NCCCNCCC/N=C2/C(=O)c3ccccc3C(O)=C2C)C(=O)c2ccccc2C1=O	–	> 12.5	9	10	–
CC1=C(CCC(=O)NCCCCNCCCNC(=O)CCC2=C(C)C(=O)c3ccccc3C2=O)C(=O)c2ccccc2C1=O	13	4.9	2.7	–	–
CC1=C(CCCC(=O)NCCCNCCCNC(=O)CCCC2=C(C)C(=O)c3ccccc3C2=O)C(=O)c2ccccc2C1=O	> 49	27	11	–	–
CC1=C(CCC(=O)O)C(=O)c2c(O)cccc2C1=O	46	> 11	> 50	–	–
CN1CCN(C(=O)CCCC2=C(CCCC(=O)N3CCN(C)CC3)C(=O)c3c(O)cccc3C2=O)CC1	> 48	31.4	17.5	–	–
CC1=C(NCCCNCCCCNCCCNC2=C(C)C(=O)c3ccccc3C2=O)C(=O)c2ccccc2C1=O	–	> 1	6.5	1	Toxic dose [3]: 30 µM
CN(C)CCCN1CCN(CC2=C(N3CCN(CCCN(C)C)CC3)C(=O)c3ccccc3C2=O)CC1	> 12.5	> 12.5	> 57	–	–
CC1=C(NCCCNCCCN)C(=O)c2c(O)cccc2C1=O	–	> 12.5	57	1	–
CC1=C(NCCCCN)C(=O)c2ccccc2C1=O	–	> 12.5	> 57	3	–
CC1=C(O)c2ccccc2C(=O)/C1=N\CCCN1CCN(C)CC1	> 6.2	> 12.5	> 57	–	–
CC1=C(NCCCNCCCCNCCCN)C(=O)c2c(O)cccc2C1=O	–	> 30	28	1	–
CC1=C(CCCCCC(=O)NCCCN2CCN(CCCNC(=O)CCCCCC3=C(C)C(=O)c4cccc(O)c4C3=O)CC2)C(=O)c2c(O)cccc2C1=O	11.4	> 1.3	1.6	–	–
CC1=C(CCCC(=O)O)C(=O)c2c(O)cccc2C1=O	> 109	78	> 50	–	–
CC1=C(CCCC(=O)NCCCN2CCN(C)CC2)C(=O)c2c(O)cccc2C1=O	50	23	32	–	–
CC1=C(NCCCN2CCN(CCCNC3=C(C)C(=O)c4ccccc4C3=O)CC2)C(=O)c2ccccc2C1=O	–	> 12.5	10	30	–
CN1CCN(CCCNC(=O)CCCCCC2=C(CCCCCC(=O)NCCCN3CCN(C)CC3)C(=O)c3c(O)cccc3C2=O)CC1	–	10.1	0.8	30	Toxic dose [3]: 10 µM
CC1=C(CCCCC(=O)NCCCCNCCCNC(=O)CCCCC2=C(C)C(=O)c3ccccc3C2=O)C(=O)c2ccccc2C1=O	9	4.4	1.4	–	–
CC1=C(CCC(=O)O)C(=O)c2ccccc2C1=O	> 30	> 30	> 50	–	–
CC1=C(CCC(=O)NCCCN2CCN(C)CC2)C(=O)c2ccccc2C1=O	–	> 10	38	30	–
CN1CCN(CCCNC(=O)CCCCC2=C(CCCCC(=O)NCCCN3CCN(C)CC3)C(=O)c3c(O)cccc3C2=O)CC1	> 46	> 15	6.2	–	–

Structure (SMILES)	EC50 (Trypanosoma cruzi) [µM]	EC50 (Trypanosoma brucei [1]) [µM]	IC50 (Trypanothione reductase) [µM]	Toxic dose [2] [µM]	also measured
CN1CCN(CCCNC(=O)CCCC2=C(CCCC(=O)NCCCN3CCN(C)CC3)C(=O)c3c(O)cccc3C2=O)CC1	59	259	11	–	–
CC1=C(CCCNC(=O)OC(C)(C)C)C(=O)c2ccccc2C1=O	13.8	> 3	> 50	–	–
CC1=C(NCCCNCCCCNCCCN)C(=O)c2ccccc2C1=O	–	30	28	1	Toxic dose [3]: 30 µM
CC1=C(CCCC(=O)N2CCN(C)CC2)C(=O)c2c(O)cccc2C1=O	> 84	52	42	–	–
CN1CCN(C(=O)CCCCCC2=C(CCCCCC(=O)N3CCN(C)CC3)C(=O)c3c(O)cccc3C2=O)CC1	–	13.1	2.9	3	Toxic dose [3]: 3 µM
CC1=C(O)c2cccc(O)c2C(=O)/C1=N\CCCN1CCN(C)CC1	–	> 12.5	> 57	–	Toxic dose [4]: 30 µM; Toxic dose [5]: 10 µM
CC1=C(CCCCCC(=O)NCCCNCCCNC(=O)CCCCCC2=C(C)C(=O)c3ccccc3C2=O)C(=O)c2ccccc2C1=O	12.5	> 1.5	2.5	–	–
CC1=C(CCCC(=O)NCCCN2CCN(CCCNC(=O)CCCC3=C(C)C(=O)c4cccc(O)c4C3=O)CC2)C(=O)c2c(O)cccc2C1=O	28	3.4	2.3	–	–
CC1=C(CCC(=O)NCCCN2CCN(CCCNC(=O)CCC3=C(C)C(=O)c4cccc(O)c4C3=O)CC2)C(=O)c2c(O)cccc2C1=O	44	–	2.6	–	EC50 (Trypanosoma brucei [6]): 30.3 µM
CC1=C(N2CCN(CCCN(C)C)CC2)C(=O)c2ccccc2C1=O	> 12.5	> 12.5	> 57	–	–
CC1=C(CCCC(=O)NCCCCNCCCNC(=O)CCCC2=C(C)C(=O)c3ccccc3C2=O)C(=O)c2ccccc2C1=O	> 48	26.6	4	–	–
CC1=C(CCNC(=O)OC(C)(C)C)C(=O)c2c(O)cccc2C1=O	3.5	0.6	> 25	–	–
CC1=C(CCCCCC(=O)NCCCN2CCN(CCCNC(=O)CCCCCC3=C(C)C(=O)c4ccccc4C3=O)CC2)C(=O)c2ccccc2C1=O	11	5.7	3.1	–	–
CC1=C(CCCCCC(=O)NCCCCNCCCNC(=O)CCCCCC2=C(C)C(=O)c3ccccc3C2=O)C(=O)c2ccccc2C1=O	4	2.6	1.7	–	–
CC1=C(NCCCN2CCN(CCCN)CC2)C(=O)c2c(O)cccc2C1=O	–	> 3	39	3	Toxic dose [3]: 30 µM
CC1=C(CCC(=O)NCCCN2CCN(CCCNC(=O)CCC3=C(C)C(=O)c4ccccc4C3=O)CC2)C(=O)c2ccccc2C1=O	40	3.2	3.7	–	–
CN1CCN(C(=O)CCCCC2=C(CCCCC(=O)N3CCN(C)CC3)C(=O)c3c(O)cccc3C2=O)CC1	–	> 56	5.9	10	Toxic dose [3]: 3 µM
CC1=C(CCC(=O)NCCCN2CCN(C)CC2)C(=O)c2c(O)cccc2C1=O	–	> 10	16	10	–
CC1=CC(=O)c2ccccc2C1=O [MENADIONE]	–	–	–	10	Toxic dose [3]: 30 µM
CC1=CC(=O)c2c(O)cccc2C1=O [PLUMBAGIN]	–	1.5	–	–	Toxic dose [7]: 3 µM; Toxic dose [8]: 10 µM
